Measurements collected from several papers.
Target: Myosin-IIIa (MYO3A, Homo sapiens, UniProt Q8NEV4)

SMILES	test	conditions	remaining binding
Cc1cnc(Nc2ccc(C(=O)N3CCC(N4CCCC4)CC3)cc2)nc1-c1cc2ccccc2s1	binding, competition with immobilised ligand	1 µM	85%
CN(CCCC(F)(F)F)c1nccc(-c2cnn3ncccc23)n1	binding	1 µM	78%
FC(F)(F)c1ccc2c(c1)nc(-c1cccnc1)n2C1CC1	cell-free assay, competition with immobilised ligand	1 µM	100%
C=CC(=O)N1CCC(C(=O)NCC(=O)N2CCN(c3nc(-c4cnc(N)nc4C(F)F)nc(N4CCOCC4)n3)CC2)CC1	binding, competition with immobilised ligand	1 µM	100%
COc1ncc2cc3ccccc3nc2c1C#N	binding, competition with immobilised ligand	5 µM	100%
Cc1nccc(COC(=O)N2C[C@@H]3[C@@H](CNC(=O)c4ccc5[nH]nnc5c4)[C@@H]3C2)n1	binding, competition with immobilised ligand	1 µM	99%
O=C(NCC1CCOCC1)c1n[nH]cc1NC(=O)c1c(F)cccc1F	binding, competition with immobilised ligand	1 µM	88%
Cc1cnn2ncc(-c3ccnc(N(C)C)n3)c2c1	binding	1 µM	100%
O=C(NS(=O)(=O)c1ccc(NCC2CCOCC2)c([N+](=O)[O-])c1)c1ccc(N2CCN(Cc3ccc(C(F)(F)F)cc3-c3ccc(Cl)cc3)CC2)cc1Oc1cnc2[nH]ccc2c1	cell-free assay, competition with immobilised ligand	1 µM	85%
CC1CCCN1c1nccc(-c2cnn3ncccc23)n1 (stereo not drawn)	binding	1 µM	100%
COc1cnc(Nc2cccc(S(N)(=O)=O)c2)nc1N1CCN(c2ccccc2)C(=O)C1	binding, competition with immobilised ligand	1 µM	100%
CN(C)c1ncc(F)c(-c2cnn3ncccc23)n1	binding	1 µM	100%
CCCCN(CCCC)C(=O)CN1C[C@@H](c2cc(OC)c3c(c2)OCO3)[C@H](C(=O)O)[C@H]1CC(C)(C)CCC	cell-free assay, competition with immobilised ligand	1 µM	100%
O=C(c1ccc(Nc2ncc(Cl)c(-c3ccc(Cl)s3)n2)cc1)N1CCC(N2CCCC2)CC1	binding, competition with immobilised ligand	1 µM	81%
CNC(=O)[C@@H]1CC[C@@H](n2c(-c3ccc4cnccc4c3)nc3ccc(C(=O)NCc4cccc(C(N)=O)c4)cc32)C1	binding, competition with immobilised ligand	1 µM	100%
N[C@@H]1CCN(c2nccc(-c3cnn4ncccc34)n2)C1	binding	1 µM	100%
O=C(O)c1cc(-c2ccc(C3CCNCC3)cc2)c2ccc(-c3ccc(C(F)(F)F)cc3)cc2c1	binding, competition with immobilised ligand	1 µM	100%
O=C(c1ccc(Nc2nccc(-c3cc4ccccc4s3)n2)cc1)N1CCC(N2CCCC2)CC1	binding, competition with immobilised ligand	1 µM	100%
CN(C)c1nccc(-c2cnc3ncccn23)n1	binding	1 µM	90%
CN(C(=O)c1ccccc1)c1cc(N(C)c2ccc3c(c2)CCc2ccc(C(=O)NCCN4CCOCC4)cc2C3=O)ccc1F	cell-free assay, competition with immobilised ligand	1 µM	91%
Nc1ncc2c(n1)-c1c([nH]c3ccc(C#CC4CC4)cc13)CCCC2	binding, competition with immobilised ligand	1 µM	91%
